STAT3 inh – STAT3 signaling inhibition; hit rate 0.89% among 190,000; inhibition, % at 5.5 µM; U3A cells, IL-6 STAT3-luciferase reporter, luminescence; host cell line lacks STAT1;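 active means inhibition above the mean inhibition across all screened compounds plus 3 SD, cut at about 44% in these data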;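 further: 0% = DMSO only wells and 100% = 100 µM nifuroxazide control wells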
APP 5'UTR act – activates APP 5'UTR luciferase reporter | SH-SY5Y APP 5'UTR luciferase reporter, luminescence; zero percent = DMSO vehicle wells | activation, % at 2 µM | hit rate 1% among 190,000 | AID 1276;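 active means activation above a set limit, based on mean plus 3 SD of controls, cut at about 140% in these data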
STAT3 activator – STAT3 signaling activation; U3A cells, IL-6 STAT3-luciferase reporter, luminescence; 100% = signal with IL-6 EC80 alone; activation (% of control), % at 5.6 µM; hit rate 0.91% among 190,000;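 active means activation above the screen-wide mean of compound activation plus 3 SD, cut at about 130% in these data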;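 further: 0% = background luminescence of wells with medium and substrate only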
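Material: human STAT1-deficient U3A cells with stable STAT3-luciferase reporter / Probe or stimulus: IL-6 stimulus at 33 ng/mL final / Schedule: 1 h compound pre-exposure, 6 h IL-6 stimulation, 37 °C / Technique: luminescence / Read-out basis: percent of IL-6-only median luminescence / Control set: IL-6-only high control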
STAT1 blocker – reduces IFN-gamma driven STAT1 reporter signal; AID 920; NIH 3T3 STAT1-luciferase reporter, luminescence; inhibition, % at 5.5 µM; hit rate 0.35% among 200,000;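 active means inhibition above a set limit, the mean inhibition across all tested compounds plus 3 SD, cut at about 34% in these data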;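 further: 0% = IFN-gamma with DMSO and 100% = IFN-gamma with 300 µM nifuroxazide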
NF-kB expr up – raises NF-kB expression in human neuronal cells. NF-kB reporter expression; active compounds read high. fold change at 12.5 µM. hit rate 1.6% among 190,000; in the data active means fold change above about 3.3
STAT1 activator – STAT1 signaling activation | NIH 3T3 STAT1-luciferase reporter, IFN-gamma, luminescence; 100% = IFN-gamma alone, no compound | activation (% of control), % at 5.5 µM | hit rate 2.6% among 200,000 | AID 932;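 active means activation above the screen-wide mean activation plus 3 SD, cut at about 130% in these data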;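 further: raw ratio to IFN-gamma control signal so 100% means no change and 0% no light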
* marks the source's active call; other numbers are inactive results. Compounds with a hit are over-represented: about 4.9% of the library has one in this group of screens.

For CCOc1ccc2c(c1)OC(c1ccc(C)cc1)(C(F)(F)F)NC2=O (centres undefined) the results were STAT3 inh -22.9, APP 5'UTR act -94.7, STAT3 activator 116.7, STAT1 blocker -5.2, NF-kB expr up 4.25* and STAT1 activator 104.6.
`COC(=O)c1ccccc1-n1cccc1C(=O)NP(=O)(N1CCOCC1)N1CCOCC1` gave STAT3 inh -1.0, APP 5'UTR act -27.7, STAT3 activator 102.9, STAT1 blocker -4.5, NF-kB expr up 1.05 and STAT1 activator 104.8.
Screening Cc1cccc(-n2ncc3c(N)ncnc32)c1 returned STAT3 inh 14.6, APP 5'UTR act -0.7, STAT3 activator 93.0, STAT1 blocker -10.2, NF-kB expr up 1.81 and STAT1 activator 110.9.
COCCn1nnnc1C(c1cc2cc(C)ccc2[nH]c1=O)N1CCCCCC1 (centres undefined) was read as STAT3 inh -5.9, APP 5'UTR act 8.2, STAT3 activator 111.8, STAT1 blocker 0.2, NF-kB expr up 1.05 and STAT1 activator 99.8.
Screening O=C(NC1=NCCS1)C1COc2ccccc2O1 (centres undefined) returned STAT3 inh 98.8*, APP 5'UTR act -1.7, STAT3 activator 13.7, STAT1 blocker 76.6*, NF-kB expr up 0.33 and STAT1 activator 28.7.
Screening Cc1cc(SCn2nnc3ccccc3c2=O)nc2ccccc12 returned STAT3 inh -1.1, APP 5'UTR act -1.7, STAT3 activator 101.7, STAT1 blocker -5.7, NF-kB expr up 1.85 and STAT1 activator 105.1.
For CCN(CC)CCn1c(NCc2cc(OC)ccc2OC)nc2ccccc21 the results were STAT3 inh 0.9, APP 5'UTR act 1.2, STAT3 activator 102.0, STAT1 blocker 0.3, NF-kB expr up 0.77 and STAT1 activator 97.5.
NC(=S)n1[nH]c(-c2ccccc2)c(N=Nc2ccccc2C(=O)N2CCOCC2)c1=O was read as STAT3 inh -0.7, APP 5'UTR act -19.8, STAT3 activator 103.6, STAT1 blocker -6.1, NF-kB expr up 0.93 and STAT1 activator 103.7.
Screening Cc1cc(O)ccc1N/C=C/c1onc(C)c1[N+](=O)[O-] returned STAT3 inh 2.9, APP 5'UTR act 162.1*, STAT3 activator 104.2, STAT1 blocker -37.5, NF-kB expr up 2.61 and STAT1 activator 134.6*.
COc1ccccc1/C=C(/NC(=O)c1ccc(Cl)cc1Cl)C(=O)O was read as STAT3 inh 8.4, APP 5'UTR act 5.5, STAT3 activator 100.1, STAT1 blocker -7.2, NF-kB expr up 1.19 and STAT1 activator 104.6.
`O=C(Nc1ccccc1)Nc1ccc2ncoc2c1` gave STAT3 inh -0.3, APP 5'UTR act 65.1, STAT3 activator 106.8, STAT1 blocker -36.7, NF-kB expr up 1.79 and STAT1 activator 132.4*.
For C=C(C(=O)c1ccccc1)C(C)C(=C)C(=O)c1ccccc1 the results were STAT3 inh 6.4, APP 5'UTR act -41.2, STAT3 activator 94.0, STAT1 blocker 18.5, NF-kB expr up 8.52* and STAT1 activator 83.2.
Cc1ccc(/C=N/NC(=O)Nc2ccccc2)o1 was read as STAT3 inh -3.2, APP 5'UTR act 106.6, STAT3 activator 102.8, STAT1 blocker -54.4, NF-kB expr up 1.25 and STAT1 activator 147.7*.
Screening O=C(C1CC(c2ccc(F)cc2)=NO1)N1CCN(c2ccccc2)CC1 (centres undefined) returned STAT3 inh 4.7, APP 5'UTR act 0.1, STAT3 activator 100.1, STAT1 blocker -1.7, NF-kB expr up 1.15 and STAT1 activator 101.5.
`CCN=c1scc(-c2ccccc2)n1/N=C/c1ccccn1` gave STAT3 inh 45.4*, APP 5'UTR act 165.7*, STAT3 activator 60.9, STAT1 blocker -76.3, NF-kB expr up 2.96 and STAT1 activator 169.7*.
`COc1ncnc2c1cnn2-c1ccccc1` gave STAT3 inh 12.1, APP 5'UTR act 17.5, STAT3 activator 90.0, STAT1 blocker -6.7, NF-kB expr up 1.39 and STAT1 activator 106.1.
`Cc1ccc(NC(=O)CSc2nc3[nH]ncc3c(=O)[nH]2)c(C)c1` gave STAT3 inh 6.9, APP 5'UTR act 7.5, STAT3 activator 98.9, STAT1 blocker 2.7, NF-kB expr up 1.03 and STAT1 activator 95.6.
C/C(Cc1ccccc1)=N\NC(=O)CNC(=O)c1ccc(C(C)(C)C)cc1 was read as STAT3 inh -4.5, APP 5'UTR act -15.6, STAT3 activator 107.1, STAT1 blocker -0.9, NF-kB expr up 0.85 and STAT1 activator 100.8.

Screening data from PubChem.
